ChEMBL document CHEMBL3739264, “Synthesis and bio-evaluation of novel quinolino-stilbene derivatives as potential anticancer agents” (Bioorg Med Chem, 2015)
Activity calls are given as the source filed them. The rule behind the calls is not given here.

Assays:
HeLa [1] = assay: Antiproliferative activity against human HeLa cells after 72 hrs by SRB assay; format: functional, cell-based
Summary of the method: (§1)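 Cells seeded at 4,000-5,000/well for 16 h, then exposed 72 h to serial dilutions of compound in DMSO; sham DMSO as 100% and TCA-treated wells as 0%. Fixed in 10% TCA at 4°C for 1 h, stained with 0.4% SRB for 30 min, dye solubilised in 10 mmol Tris pH 10.5, read at 540 nm. IC50 from sigmoidal dose-response curves; two biological replicates, four technical each.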

[2] = Antiproliferative activity against human MCF10A cells after 72 hrs by SRB assay; format: cell-based; conditions: MCF-10A; summary of the method: as §1
MDA-MB-231 [3] = assay: Cell cycle arrest in human MDA-MB-231 cells assessed as accumulation at G2/M phase at 6 uM after 48 hrs by flow cytometry analysis relative to control; format: functional
Summary of the method: (§2)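 About 1 × 10^6 cells per plate seeded overnight, then treated with compound and harvested at set times. Cells fixed in 75% ethanol at -20°C for 12-24 h and stained 1 h with 100 µg/ml PI, 100 µg/ml RNase A and 0.3% NP-40 in PBS. DNA content measured by flow cytometry; phase fractions compared with sham-treated cells.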

HeLa [4] = assay: Cell cycle arrest in human HeLa cells assessed as accumulation at sub-G1 phase at 6 uM after 72 hrs by flow cytometry analysis relative to control; format: functional; summary of the method: as §2
MDA-MB-231 [5] = assay: Cell cycle arrest in human MDA-MB-231 cells assessed as accumulation at sub-G1 phase at 6 uM after 48 hrs by flow cytometry analysis relative to control; format: functional
Summary of the method: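 Cells seeded overnight at about 1 × 10^6 per plate, treated next morning, and harvested at set times. Fixed in 75% ethanol at -20°C for 12-24 h, then stained 1 h in PBS with 0.3% NP-40, 100 µg/ml RNase A and 100 µg/ml propidium iodide. Phase distribution read from DNA content by flow cytometry against sham-treated cells.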

HeLa [6] = assay: Induction of DNA damage in human HeLa cells at 6 uM after 48 hrs by immunostaining; format: functional, cell-based
Summary of the method: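 γH2A.X (phospho-Ser139) immunostaining, with HeLa at 6 µM for 24 or 48 h and MDA-MB468 at 1 µM. Cells on coverslips fixed and permeabilized in ice-cold methanol at -20°C. Blocked in 1% FBS, primary antibody 1:200 overnight at 4°C, then fluorophore-conjugated secondary 1 h. DNA counterstained with DRAQ5.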

[7] = Cell cycle arrest in human MCF10A cells assessed as accumulation at G2/M phase at 6 uM after 48 hrs by flow cytometry analysis relative to control; format: functional, cell-based; conditions: MCF-10A; summary of the method: as §2
MCF7 = assay: Antiproliferative activity against human MCF7 cells after 72 hrs by SRB assay; format: functional, cell-based; conditions: MCF7, 72 h
Summary of the method: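 Cells seeded at 4,000-5,000/well for 16 h, then exposed 72 h to serial dilutions of compound in DMSO; sham DMSO as 100% and TCA-treated wells as 0%. IC50 from sigmoidal dose-response curves; two biological replicates, four technical each.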

MDA-MB-231 [8] = assay: Cell cycle arrest in human MDA-MB-231 cells assessed as accumulation at G0-G1 phase at 6 uM after 72 hrs by flow cytometry analysis relative to control; format: functional; summary of the method: as §2
[9] = Cell cycle arrest in human MCF10A cells assessed as accumulation at sub-G1 phase at 6 uM after 24 hrs by flow cytometry analysis relative to control; format: functional, cell-based; conditions: MCF-10A; summary of the method: as §2
HeLa [10] = assay: Cell cycle arrest in human HeLa cells assessed as accumulation at S phase at 6 uM after 12 hrs by flow cytometry analysis relative to control; format: functional; summary of the method: as §2
HeLa [11] = assay: Cell cycle arrest in human HeLa cells assessed as accumulation at S phase at 6 uM after 24 hrs by flow cytometry analysis relative to control; format: functional; summary of the method: as §2
MDA-MB-231 [12] = assay: Cell cycle arrest in human MDA-MB-231 cells assessed as accumulation at G0-G1 phase at 6 uM after 48 hrs by flow cytometry analysis relative to control; format: functional; summary of the method: as §2
HeLa [13] = assay: Cell cycle arrest in human HeLa cells assessed as accumulation at G2/M phase at 6 uM after 48 hrs by flow cytometry analysis relative to control; format: functional; summary of the method: as §2
MDA-MB-231 [14] = assay: Cell cycle arrest in human MDA-MB-231 cells assessed as accumulation at S phase at 6 uM after 72 hrs by flow cytometry analysis relative to control; format: functional; summary of the method: as §2
[15] = Cell cycle arrest in human MCF10A cells assessed as accumulation at sub-G1 phase at 6 uM after 48 hrs by flow cytometry analysis relative to control; format: functional, cell-based; conditions: MCF-10A; summary of the method: as §2
Tubulin (Homo sapiens) = Tubulin (Homo sapiens) (UniProt P68371+Q9H4B7+P0DPH7+P68366+Q13509+Q71U36+P04350+Q3ZCM7+P07437+P68363+Q9BQE3+Q6PEY2+Q13885+Q9BVA1+Q9BUF5); assay: Inhibition of tubulin (unknown origin) polymerization at 6 to 12 uM measured every 1 min for 1 hr by automated plate reader analysis; format: protein-complex assay
Summary of the method: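 Cell-free assay: 4 mg/ml tubulin in 80 mM PIPES, 2 mM MgCl2, 0.5 mM EGTA, 1 mM GTP, 10% glycerol, pH 6.9, added to wells with ligand pre-warmed 2-3 min at 37°C. A340 read every min for 1 h.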

HeLa [16] = assay: Cell cycle arrest in human HeLa cells assessed as accumulation at G0-G1 phase at 6 uM after 12 hrs by flow cytometry analysis relative to control; format: functional; summary of the method: as §2
HeLa [17] = assay: Cell cycle arrest in human HeLa cells assessed as accumulation at sub-G1 phase at 6 uM after 48 hrs by flow cytometry analysis relative to control; format: functional; summary of the method: as §2
MDA-MB-468 = assay: Antiproliferative activity against human MDA-MB-468 cells after 72 hrs by SRB assay; format: functional, cell-based; conditions: MDA-MB-468, 72 h; summary of the method: as §1
HeLa [18] = assay: Decrease of Wee-1 level in human HeLa cells at 6 uM after 48 hrs by Western blot analysis
[19] = Cell cycle arrest in human MCF10A cells assessed as accumulation at S phase at 6 uM after 12 hrs by flow cytometry analysis relative to control; format: functional, cell-based; conditions: MCF-10A; summary of the method: as §2
[20] = Cell cycle arrest in human MCF10A cells assessed as accumulation at G2/M phase at 6 uM after 72 hrs by flow cytometry analysis relative to control; format: functional, cell-based; conditions: MCF-10A; summary of the method: as §2
MDA-MB-231 [21] = assay: Cell cycle arrest in human MDA-MB-231 cells assessed as accumulation at S phase at 6 uM after 24 hrs by flow cytometry analysis relative to control; format: functional; summary of the method: as §2
MDA-MB-231 [22] = assay: Cell cycle arrest in human MDA-MB-231 cells assessed as accumulation at S phase at 6 uM after 48 hrs by flow cytometry analysis relative to control; format: functional; summary of the method: as §2
[23] = Cell cycle arrest in human MCF10A cells assessed as accumulation at sub-G1 phase at 6 uM after 12 hrs by flow cytometry analysis relative to control; format: functional, cell-based; conditions: MCF-10A; summary of the method: as §2
MDA-MB-231 [24] = assay: Cell cycle arrest in human MDA-MB-231 cells assessed as accumulation at G2/M phase at 6 uM after 24 hrs by flow cytometry analysis relative to control; format: functional; summary of the method: as §2
[25] = Cell cycle arrest in human MCF10A cells assessed as accumulation at G0-G1 phase at 6 uM after 12 hrs by flow cytometry analysis relative to control; format: functional, cell-based; conditions: MCF-10A; summary of the method: as §2
HeLa [26] = assay: Induction of apoptosis in human HeLa cells assessed as membrane blebbing at 6 uM after 48 hrs by time lapse microscopy analysis; format: functional, cell-based
Summary of the method: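 Treated HeLa cells were followed by time-lapse microscopy, with images taken at set time points.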

SMILES: FC(F)(F)c1cccc(/C=C\c2cc3ccccc3nc2Cl)c1
- IC50 (HeLa [1]): 2.85 µM
- IC50 [2]: 6.01 µM
- Activity (MDA-MB-231 [3]): 18.6%
- Activity (HeLa [4]): 46%
- Activity (MDA-MB-231 [5]): 23.8%
- Activity (HeLa [6]): inactive
- Activity [7]: 6.2%
- IC50 (MCF7): 3.53 µM
- Activity (MDA-MB-231 [8]): 34.6%
- Activity [9]: 7.3%
- Activity (HeLa [10]): 8.9%
- Activity (HeLa [11]): 8.1%
- Activity (MDA-MB-231 [12]): 36.3%
- Activity (HeLa [13]): 23.9%
- Activity (MDA-MB-231 [14]): 14.2%
- Activity [15]: 12.9%
- inhibition (Tubulin (Homo sapiens)): Active
- Activity (HeLa [16]): 8%
- Activity (HeLa [17]): 40.6%
- IC50 (MDA-MB-468): 3.7 µM
- Activity (HeLa [18]): Active
- Activity [19]: 52.9%
- Activity [20]: 4.9%
- Activity (MDA-MB-231 [21]): 10.8%
- Activity (MDA-MB-231 [22]): 15.4%
- Activity [23]: 3.4%
- Activity (MDA-MB-231 [24]): 38.3%
- Activity [25]: 31.3%
- Activity (HeLa [26]): Active
